From ChEMBL document CHEMBL4177633 (Bioorg Med Chem, 2017)
Activity calls are given as the source filed them. No cut-off for these calls is given here.

Experiments:
[1] = biological target: T1, Fatty-acid amide hydrolase 1 (Homo sapiens, UniProt O00519); test: Inhibition of FAAH in human U937 cell homogenate assessed as decrease in [ethanolamine-1-3H]AEA levels preincubated for 30 mins followed by AEA addition measured after 15 mins by liquid scintillation counting method
T1 sequence (O00519 whole entry): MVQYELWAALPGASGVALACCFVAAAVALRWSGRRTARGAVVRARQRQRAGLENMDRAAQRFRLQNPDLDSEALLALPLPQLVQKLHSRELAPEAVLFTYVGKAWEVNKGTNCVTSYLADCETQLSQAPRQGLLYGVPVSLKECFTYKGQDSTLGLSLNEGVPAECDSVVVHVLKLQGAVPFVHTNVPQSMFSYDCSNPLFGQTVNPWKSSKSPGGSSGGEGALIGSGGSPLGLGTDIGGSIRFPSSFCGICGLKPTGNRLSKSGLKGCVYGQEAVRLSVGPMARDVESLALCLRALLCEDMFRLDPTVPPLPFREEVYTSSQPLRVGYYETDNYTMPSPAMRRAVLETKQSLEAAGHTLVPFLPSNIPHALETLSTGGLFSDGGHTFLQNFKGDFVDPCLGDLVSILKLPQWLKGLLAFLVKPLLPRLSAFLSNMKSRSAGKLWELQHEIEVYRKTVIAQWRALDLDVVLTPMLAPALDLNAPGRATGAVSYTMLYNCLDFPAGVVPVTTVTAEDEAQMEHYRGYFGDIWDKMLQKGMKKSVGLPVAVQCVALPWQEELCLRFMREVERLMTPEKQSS
Method in brief: (§1)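 U937 cell homogenate (100 μg) in 10 mM Tris-HCl, 1 mM EDTA, pH 8, 0.1% fatty acid-free BSA. Compound screened at 10 μM, 30 min at 37 °C. Then 100 nM AEA with 1 nM [ethanolamine-1-3H]AEA tracer added, 15 min at 37 °C. Stopped with ice-cold CHCl3:MeOH (1:1), centrifuged, tritium in aqueous phase counted by liquid scintillation. Data as mean with 95% CI, n = 3.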

[2] = biological target: T2, Fatty-acid amide hydrolase 1 (Homo sapiens) (UniProt O00519); test: Inhibition of FAAH in human U937 cell homogenate assessed as decrease in [ethanolamine-1-3H]AEA levels up to 10 uM preincubated for 30 mins followed by AEA addition measured after 15 mins by liquid scintillation counting method; method in brief: as §1
T2 sequence (whole entry): T1 sequence (O00519 whole entry)

[3] = tested on: U-937; test: Inhibition of [ethanolamine-1-3H]AEA uptake in human U937 cell homogenate preincubated for 20 mins followed by AEA addition measured after 5 mins by scintillation counting method; format: functional, cell-based; conditions: in the assay text read “intact human U937 cells” for “human U937 cell homogenate”
Method in brief: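 Intact U937 cells (0.5 × 10^6) in serum-free medium. Preincubated 20 min at 37 °C with compound at a 10 μM screening concentration, then 5 min at 37 °C with 100 nM AEA plus 0.5 nM [ethanolamine-1-3H]AEA. Stopped on ice and by rapid filtration over GF/C filters presoaked in PBS/0.2% BSA. Washed with ice-cold PBS/1% fatty acid-free BSA, then scintillation counted.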

[4] = biological target: T3, Cannabinoid receptor 1 (Homo sapiens, UniProt P21554); test: Positive allosteric modulation of human CB1 receptor expressed in CHO-K1 cell membranes assessed as induction of [3H]CP55,940 binding after 1.5 hrs by liquid scintillation counting assay; format: functional
T3 sequence (P21554 whole entry): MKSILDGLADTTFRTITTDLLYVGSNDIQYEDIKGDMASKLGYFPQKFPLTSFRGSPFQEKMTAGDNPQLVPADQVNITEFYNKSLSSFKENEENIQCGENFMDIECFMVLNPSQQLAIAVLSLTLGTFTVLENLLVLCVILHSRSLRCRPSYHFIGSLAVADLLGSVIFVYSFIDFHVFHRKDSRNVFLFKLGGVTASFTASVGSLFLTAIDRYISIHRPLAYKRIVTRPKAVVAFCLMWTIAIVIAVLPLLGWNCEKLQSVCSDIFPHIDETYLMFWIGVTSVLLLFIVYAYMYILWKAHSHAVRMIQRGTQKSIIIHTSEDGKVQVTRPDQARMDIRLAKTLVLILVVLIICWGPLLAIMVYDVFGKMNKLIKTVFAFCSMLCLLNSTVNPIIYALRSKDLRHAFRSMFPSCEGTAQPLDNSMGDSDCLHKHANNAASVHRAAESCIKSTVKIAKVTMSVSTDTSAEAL

[5] = biological target: T4, Monoglyceride lipase (Homo sapiens, UniProt Q99685); test: Inhibition of MAGL in human U937 cell homogenate assessed as decrease in [ethanolamine-1-3H]AEA levels preincubated for 30 mins followed by AEA addition measured after 15 mins by liquid scintillation counting method; method in brief: as §1
T4 sequence (Q99685 whole entry): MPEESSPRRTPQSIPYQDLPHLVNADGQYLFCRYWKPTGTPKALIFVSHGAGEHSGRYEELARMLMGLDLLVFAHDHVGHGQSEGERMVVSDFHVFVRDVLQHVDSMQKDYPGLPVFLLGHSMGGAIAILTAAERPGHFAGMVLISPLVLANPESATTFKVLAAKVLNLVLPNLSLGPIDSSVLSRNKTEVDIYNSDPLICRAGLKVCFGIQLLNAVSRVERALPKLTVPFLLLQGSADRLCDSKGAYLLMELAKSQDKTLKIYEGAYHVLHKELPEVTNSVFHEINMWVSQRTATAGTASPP

[6] = biological target: T5, Monoglyceride lipase (Homo sapiens) (UniProt Q99685); test: Inhibition of MAGL in human U937 cell homogenate assessed as decrease in [ethanolamine-1-3H]AEA levels up to 10 uM preincubated for 30 mins followed by AEA addition measured after 15 mins by liquid scintillation counting method; method in brief: as §1
T5 sequence (whole entry): T4 sequence (Q99685 whole entry)

[7] = biological target: T3, Cannabinoid receptor 1; test: Positive allosteric modulation of human CB1 receptor expressed in CHO-K1 cell membranes assessed as induction of [3H]CP55,940 binding at 100 uM after 1.5 hrs by liquid scintillation counting assay relative to control; format: functional
[8] = biological target: Cannabinoid receptor 2 (Homo sapiens, UniProt P34972); test: Displacement of [3H]CP55,940 from human CB2 receptor expressed in CHO-K1 cell membranes after 1.5 hrs by liquid scintillation counting assay
Cannabinoid receptor 2, sequence (P34972 whole entry): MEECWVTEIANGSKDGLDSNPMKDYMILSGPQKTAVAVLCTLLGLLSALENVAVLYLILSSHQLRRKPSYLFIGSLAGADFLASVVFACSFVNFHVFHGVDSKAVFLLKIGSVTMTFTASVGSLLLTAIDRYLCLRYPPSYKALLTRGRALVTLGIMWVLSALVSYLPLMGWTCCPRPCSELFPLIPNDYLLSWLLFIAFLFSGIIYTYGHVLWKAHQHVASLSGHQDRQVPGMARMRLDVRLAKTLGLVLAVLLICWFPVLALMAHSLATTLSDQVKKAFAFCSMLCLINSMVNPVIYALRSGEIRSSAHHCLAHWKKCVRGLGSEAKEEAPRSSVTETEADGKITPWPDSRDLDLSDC

[9] = biological target: T3, Cannabinoid receptor 1; test: Negative allosteric modulation of human CB1 receptor expressed in HEK293 cells assessed as inhibition of 33 nM CP55,940-induced SRE transcriptional activity after 5 hrs by luciferase reporter gene assay; format: functional, cell-based
[10] = biological target: T3, Cannabinoid receptor 1; test: Positive allosteric modulation of human CB1 receptor expressed in CHO-K1 cell membranes assessed as induction of [3H]CP55,940 binding up to 10 uM after 1.5 hrs by liquid scintillation counting assay; format: functional

Row | SMILES | IC50 [1] [µM] | inhibition [2] | IC50 [3] [µM] | EC50 [4] [µM] | IC50 [5] [µM] | inhibition [6] | Activity [7] [%] | Ki [8] [µM] | IC50 [9] [µM] | Activity [10] | Activity [4]
1 | O=C(Nc1ccc(Cl)cc1)Nc1cccc(Nc2cccc(N3CCCC3)c2)c1 | > 10 | inactive | > 10 | 13.5 | > 10 | inactive |  | > 100 | 9.6 |  | 
2 | O=C(Nc1ccc(Cl)cc1)Nc1cccc(Nc2cccc(N3CCCC3)n2)c1 | > 10 | inactive | > 10 |  | > 10 | inactive |  | 52.6 |  |  | 
3 | O=C(Nc1ccc(Cl)cc1)Nc1cccc(-c2cccc(N3CCCC3)c2)c1 | > 10 | inactive | > 10 | 0.043 | > 10 | inactive |  | 49.8 | 0.29 |  | Dose-dependent effect

The remaining lines, values ahead:

Row | IC50 [1] [µM] | inhibition [2] | IC50 [3] [µM] | EC50 [4] [µM] | IC50 [5] [µM] | inhibition [6] | Activity [7] [%] | Ki [8] [µM] | IC50 [9] [µM] | Activity [10] | Activity [4] | SMILES
4 | > 10 | inactive | > 10 | > 10 | > 10 | inactive | 10 | > 100 | 1.9 | Active |  | O=C(Cc1ccc(Cl)cc1)Nc1cccc(-c2cccc(N3CCCC3)c2)c1
5 | 2.1 |  | > 10 |  |  | inactive |  | > 10 |  |  |  | O=C(Nc1ccc(Cl)cc1)Nc1cccc(-c2cccc(N3CCCC3)n2)c1
